Results published in ChEMBL document CHEMBL1142492 (J Med Chem, 2008).

Key:
[1] = target: cAMP-dependent protein kinase catalytic subunit beta (Homo sapiens) (UniProt P22694); experiment: Inhibition of PKAC-beta at 3 uM
[2] = target: Membrane-associated tyrosine- and threonine-specific cdc2-inhibitory kinase (Homo sapiens) (UniProt Q99640); experiment: Inhibition of PKMYT1 at 3 uM
[3] = target: Serine/threonine-protein kinase 16 (Homo sapiens) (UniProt O75716); experiment: Inhibition of STK16 at 3 uM
[4] = target: Myosin light chain kinase family member 4 (Homo sapiens) (UniProt Q86YV6); experiment: Inhibition of SgK085 at 3 uM
[5] = target: Uncharacterized serine/threonine-protein kinase SBK3 (Homo sapiens) (UniProt P0C264); experiment: Inhibition of SgK110 at 3 uM
[6] = target: Serine/threonine-protein kinase SIK2 (Homo sapiens) (UniProt Q9H0K1); experiment: Inhibition of SNF1LK2 at 3 uM
[7] = target: Dual specificity testis-specific protein kinase 1 (Homo sapiens) (UniProt Q15569); experiment: Inhibition of TESK1 at 3 uM
[8] = target: TGF-beta receptor type-2 (Homo sapiens) (UniProt P37173); experiment: Inhibition of TGFBR2 at 3 uM
[9] = target: Vascular endothelial growth factor receptor 1 (Homo sapiens) (UniProt P17948); experiment: Inhibition of FLT1 at 3 uM
Procedure, shortened: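 Single-concentration kinase panel scoring: each value is the percentage of enzyme activity remaining relative to a DMSO-only control. An activity statistically indistinct from DMSO control was scored "no hit".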

[10] = target: Inhibitor of nuclear factor kappa-B kinase subunit alpha (Homo sapiens) (UniProt O15111); experiment: Inhibition of IKK-alpha at 3 uM
[11] = target: Interleukin-1 receptor-associated kinase 3 (Homo sapiens) (UniProt Q9Y616); experiment: Inhibition of IRAK3 at 3 uM
[12] = target: Leukocyte tyrosine kinase receptor (Homo sapiens) (UniProt P29376); experiment: Inhibition of LTK at 3 uM
[13] = target: Mitogen-activated protein kinase kinase kinase 3 (Homo sapiens) (UniProt Q99759); experiment: Inhibition of MAP3K3 at 3 uM
[14] = target: MAP kinase-activated protein kinase 2 (Homo sapiens) (UniProt P49137); experiment: Inhibition of MAPKAPK2 at 3 uM
[15] = target: Dual specificity mitogen-activated protein kinase kinase 3 (Homo sapiens) (UniProt P46734); experiment: Inhibition of MEK3 at 3 uM
[16] = target: Dual specificity mitogen-activated protein kinase kinase 4 (Homo sapiens) (UniProt P45985); experiment: Inhibition of MEK4 at 3 uM
Sequence of Dual specificity mitogen-activated protein kinase kinase 4 (Homo sapiens) (P45985 whole entry): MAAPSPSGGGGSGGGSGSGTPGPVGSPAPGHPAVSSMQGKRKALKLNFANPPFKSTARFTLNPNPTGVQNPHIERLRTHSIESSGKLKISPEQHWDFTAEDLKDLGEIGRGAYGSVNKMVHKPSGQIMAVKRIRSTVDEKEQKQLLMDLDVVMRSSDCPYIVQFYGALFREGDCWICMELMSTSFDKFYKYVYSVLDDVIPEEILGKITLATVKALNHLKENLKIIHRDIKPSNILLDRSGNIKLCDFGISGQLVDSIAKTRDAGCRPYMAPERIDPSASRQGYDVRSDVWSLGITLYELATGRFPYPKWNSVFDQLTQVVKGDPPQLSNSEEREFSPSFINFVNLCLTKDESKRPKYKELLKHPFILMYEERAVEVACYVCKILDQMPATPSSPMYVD

[17] = target: MAP kinase-interacting serine/threonine-protein kinase 1 (Homo sapiens) (UniProt Q9BUB5); experiment: Inhibition of MKNK1 at 3 uM
[18] = target: Mitogen-activated protein kinase kinase kinase 11 (Homo sapiens) (UniProt Q16584); experiment: Inhibition of MLK3 at 3 uM
[19] = target: Serine/threonine-protein kinase N1 (Homo sapiens) (UniProt Q16512); experiment: Inhibition of PKN1 at 3 uM
Sequence of Serine/threonine-protein kinase N1 (Homo sapiens) (Q16512 2-942 limits assumed): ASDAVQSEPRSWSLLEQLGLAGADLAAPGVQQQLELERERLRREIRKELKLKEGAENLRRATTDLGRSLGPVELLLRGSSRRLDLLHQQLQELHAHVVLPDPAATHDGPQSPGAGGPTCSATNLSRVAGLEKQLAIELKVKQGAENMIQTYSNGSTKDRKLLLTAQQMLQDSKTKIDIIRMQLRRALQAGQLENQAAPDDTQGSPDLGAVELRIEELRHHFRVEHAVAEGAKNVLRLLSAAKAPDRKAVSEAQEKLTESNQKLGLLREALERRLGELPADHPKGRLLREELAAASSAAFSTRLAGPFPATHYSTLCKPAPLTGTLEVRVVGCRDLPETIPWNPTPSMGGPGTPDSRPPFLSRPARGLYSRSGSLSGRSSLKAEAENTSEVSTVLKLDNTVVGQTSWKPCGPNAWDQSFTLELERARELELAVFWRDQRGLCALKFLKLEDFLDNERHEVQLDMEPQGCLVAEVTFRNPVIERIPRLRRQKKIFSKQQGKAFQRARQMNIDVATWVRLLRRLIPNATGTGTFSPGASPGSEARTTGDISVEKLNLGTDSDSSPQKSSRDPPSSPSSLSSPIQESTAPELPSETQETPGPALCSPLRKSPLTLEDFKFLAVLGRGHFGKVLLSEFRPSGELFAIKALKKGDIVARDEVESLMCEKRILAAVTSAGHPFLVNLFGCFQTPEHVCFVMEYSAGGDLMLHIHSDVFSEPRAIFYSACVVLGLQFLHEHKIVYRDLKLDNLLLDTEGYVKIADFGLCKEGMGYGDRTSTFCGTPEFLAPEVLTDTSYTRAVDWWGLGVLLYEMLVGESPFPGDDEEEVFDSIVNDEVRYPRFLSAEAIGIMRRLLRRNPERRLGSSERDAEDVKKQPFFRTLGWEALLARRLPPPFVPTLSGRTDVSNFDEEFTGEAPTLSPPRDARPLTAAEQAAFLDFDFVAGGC

[20] = target: Serine/threonine-protein kinase PLK1 (Homo sapiens) (UniProt P53350); experiment: Inhibition of PLK1 at 3 uM
[21] = target: Proto-oncogene tyrosine-protein kinase receptor Ret (Homo sapiens) (UniProt P07949); experiment: Inhibition of RET at 3 uM
[22] = target: Cyclin-dependent kinase 15 (Homo sapiens) (UniProt Q96Q40); experiment: Inhibition of PFTAIRE2 at 3 uM
[23] = target: Phosphorylase b kinase gamma catalytic chain, skeletal muscle/heart isoform (Homo sapiens) (UniProt Q16816); experiment: Inhibition of PHKG1 at 3 uM
[24] = target: Wee1-like protein kinase 2 (Homo sapiens) (UniProt P0C1S8); experiment: Inhibition of WEE2 at 3 uM
[25] = target: Mitogen-activated protein kinase kinase kinase 20 (Homo sapiens) (UniProt Q9NYL2); experiment: Inhibition of ZAK at 3 uM
[26] = target: Adenosine receptor A1 (Homo sapiens) (UniProt P30542); experiment: Inhibition of human adenosine A1 receptor at 3 uM
Procedure, shortened: (§1)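 Counter-screen binding/enzyme panel at single 3 μM, n=2; results as percent inhibition. Species per target as listed (rat NMDA, GABAA sites; human receptors, transporters; rabbit ACE).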

[27] = target: Adenosine receptor A3 (Homo sapiens) (UniProt P0DMS8); experiment: Inhibition of human adenosine A3 receptor at 3 uM; procedure, shortened: as §1
[28] = target: Alpha-1A adrenergic receptor (Rattus norvegicus) (UniProt P43140); experiment: Inhibition of rat adrenergic alpha1A receptor at 3 uM
Sequence of Alpha-1A adrenergic receptor (Rattus norvegicus) (P43140 whole entry): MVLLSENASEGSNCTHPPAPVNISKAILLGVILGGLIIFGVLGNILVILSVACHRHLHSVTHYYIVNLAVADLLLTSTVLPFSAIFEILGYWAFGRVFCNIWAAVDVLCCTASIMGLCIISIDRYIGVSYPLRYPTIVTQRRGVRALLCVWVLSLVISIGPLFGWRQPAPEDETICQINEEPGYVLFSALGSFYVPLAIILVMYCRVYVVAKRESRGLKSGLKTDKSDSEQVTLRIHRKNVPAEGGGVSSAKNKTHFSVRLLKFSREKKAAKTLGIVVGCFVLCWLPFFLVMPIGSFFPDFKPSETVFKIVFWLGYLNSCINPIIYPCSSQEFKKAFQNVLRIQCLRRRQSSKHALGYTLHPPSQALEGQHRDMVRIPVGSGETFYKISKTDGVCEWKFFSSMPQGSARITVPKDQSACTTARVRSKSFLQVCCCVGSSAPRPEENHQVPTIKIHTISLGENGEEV

[29] = target: Type-2 angiotensin II receptor (Homo sapiens) (UniProt P50052); experiment: Inhibition of human AT2 receptor at 3 uM; procedure, shortened: as §1
Sequence of Type-2 angiotensin II receptor (Homo sapiens) (P50052 whole entry): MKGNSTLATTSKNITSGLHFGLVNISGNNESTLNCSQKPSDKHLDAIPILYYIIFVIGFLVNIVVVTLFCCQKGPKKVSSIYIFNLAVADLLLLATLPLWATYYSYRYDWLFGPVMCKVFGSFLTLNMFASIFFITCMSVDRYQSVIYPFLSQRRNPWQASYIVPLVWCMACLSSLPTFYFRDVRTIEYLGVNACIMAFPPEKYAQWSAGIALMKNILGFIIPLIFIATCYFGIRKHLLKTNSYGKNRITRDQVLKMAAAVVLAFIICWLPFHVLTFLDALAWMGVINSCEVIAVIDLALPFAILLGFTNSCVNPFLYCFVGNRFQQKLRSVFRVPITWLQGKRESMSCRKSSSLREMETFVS

[30] = target: D(2) dopamine receptor (Homo sapiens) (UniProt P14416); experiment: Inhibition of human dopamine D2S receptor at 3 uM; procedure, shortened: as §1
[31] = system: Tyrosine-protein kinase ABL1 (Homo sapiens), P00519 [Q252H]; experiment: Inhibition of ABL1 Q252H mutant at 3 uM
[32] = target: Activin receptor type-1-like (Homo sapiens) (UniProt P37023); experiment: Inhibition of ACVRL1 at 3 uM
Sequence of Activin receptor type-1-like (Homo sapiens) (P37023 whole entry): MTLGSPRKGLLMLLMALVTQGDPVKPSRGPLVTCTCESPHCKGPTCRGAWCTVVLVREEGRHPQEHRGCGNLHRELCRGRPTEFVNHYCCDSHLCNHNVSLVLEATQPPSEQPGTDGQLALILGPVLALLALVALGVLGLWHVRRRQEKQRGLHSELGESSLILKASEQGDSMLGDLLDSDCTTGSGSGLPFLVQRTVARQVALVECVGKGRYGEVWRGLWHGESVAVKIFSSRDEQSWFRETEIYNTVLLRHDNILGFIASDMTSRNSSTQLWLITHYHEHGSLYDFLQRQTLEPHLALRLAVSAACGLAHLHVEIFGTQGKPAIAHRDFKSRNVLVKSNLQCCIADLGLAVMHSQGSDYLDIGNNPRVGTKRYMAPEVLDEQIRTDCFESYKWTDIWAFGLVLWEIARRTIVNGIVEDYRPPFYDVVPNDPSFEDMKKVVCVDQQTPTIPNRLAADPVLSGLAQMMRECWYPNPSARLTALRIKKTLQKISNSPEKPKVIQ

[33] = target: 5'-AMP-activated protein kinase catalytic subunit alpha-1 (Homo sapiens) (UniProt Q13131); experiment: Inhibition of AMPKalpha1 at 3 uM
[34] = target: Aurora kinase A (Homo sapiens) (UniProt O14965); experiment: Inhibition of AURKA at 3 uM
[35] = target: Cytoplasmic tyrosine-protein kinase BMX (Homo sapiens) (UniProt P51813); experiment: Inhibition of BMX at 3 uM
Sequence of Cytoplasmic tyrosine-protein kinase BMX (Homo sapiens) (P51813 whole entry): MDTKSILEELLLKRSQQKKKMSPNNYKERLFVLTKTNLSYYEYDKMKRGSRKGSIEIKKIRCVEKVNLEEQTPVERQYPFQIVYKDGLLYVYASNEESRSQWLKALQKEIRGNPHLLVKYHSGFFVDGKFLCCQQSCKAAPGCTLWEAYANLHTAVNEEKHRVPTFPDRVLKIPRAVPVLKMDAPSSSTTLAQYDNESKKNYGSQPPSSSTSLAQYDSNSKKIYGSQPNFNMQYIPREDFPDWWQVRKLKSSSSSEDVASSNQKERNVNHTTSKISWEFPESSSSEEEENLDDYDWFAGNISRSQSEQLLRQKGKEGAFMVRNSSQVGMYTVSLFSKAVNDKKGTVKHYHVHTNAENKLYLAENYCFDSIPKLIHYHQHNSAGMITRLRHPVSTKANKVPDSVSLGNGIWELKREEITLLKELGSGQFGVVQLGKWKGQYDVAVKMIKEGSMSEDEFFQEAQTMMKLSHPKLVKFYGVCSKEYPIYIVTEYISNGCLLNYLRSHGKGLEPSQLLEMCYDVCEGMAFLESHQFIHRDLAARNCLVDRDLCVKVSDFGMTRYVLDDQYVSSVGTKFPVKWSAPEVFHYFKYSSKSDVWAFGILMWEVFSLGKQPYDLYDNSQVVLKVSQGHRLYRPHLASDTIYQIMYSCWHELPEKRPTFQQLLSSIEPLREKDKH

[36] = target: Tyrosine-protein kinase BTK (Homo sapiens) (UniProt Q06187); experiment: Inhibition of BTK at 3 uM
Sequence of Tyrosine-protein kinase BTK (Homo sapiens) (Q06187 whole entry): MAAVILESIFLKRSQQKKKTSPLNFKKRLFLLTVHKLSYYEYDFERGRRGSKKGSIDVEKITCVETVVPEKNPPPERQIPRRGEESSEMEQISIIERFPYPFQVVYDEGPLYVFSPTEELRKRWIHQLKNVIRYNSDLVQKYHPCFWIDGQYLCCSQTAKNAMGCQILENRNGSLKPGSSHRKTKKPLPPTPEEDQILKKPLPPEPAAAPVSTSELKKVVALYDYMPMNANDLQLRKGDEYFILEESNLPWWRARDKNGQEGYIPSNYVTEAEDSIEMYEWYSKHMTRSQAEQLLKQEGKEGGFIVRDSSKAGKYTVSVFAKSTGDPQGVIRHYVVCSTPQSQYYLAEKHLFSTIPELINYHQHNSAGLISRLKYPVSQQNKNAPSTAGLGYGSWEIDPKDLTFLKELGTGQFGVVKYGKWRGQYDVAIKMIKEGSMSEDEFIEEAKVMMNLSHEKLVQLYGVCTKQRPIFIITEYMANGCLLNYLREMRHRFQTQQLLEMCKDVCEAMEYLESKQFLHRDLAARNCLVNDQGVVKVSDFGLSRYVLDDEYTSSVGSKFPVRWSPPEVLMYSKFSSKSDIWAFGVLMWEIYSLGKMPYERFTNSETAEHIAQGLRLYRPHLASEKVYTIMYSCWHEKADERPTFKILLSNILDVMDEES

[37] = target: 5-hydroxytryptamine receptor 2A (Homo sapiens) (UniProt P28223); experiment: Inhibition of human 5HT2 receptor at 3 uM; procedure, shortened: as §1
Sequence of 5-hydroxytryptamine receptor 2A (Homo sapiens) (P28223 whole entry): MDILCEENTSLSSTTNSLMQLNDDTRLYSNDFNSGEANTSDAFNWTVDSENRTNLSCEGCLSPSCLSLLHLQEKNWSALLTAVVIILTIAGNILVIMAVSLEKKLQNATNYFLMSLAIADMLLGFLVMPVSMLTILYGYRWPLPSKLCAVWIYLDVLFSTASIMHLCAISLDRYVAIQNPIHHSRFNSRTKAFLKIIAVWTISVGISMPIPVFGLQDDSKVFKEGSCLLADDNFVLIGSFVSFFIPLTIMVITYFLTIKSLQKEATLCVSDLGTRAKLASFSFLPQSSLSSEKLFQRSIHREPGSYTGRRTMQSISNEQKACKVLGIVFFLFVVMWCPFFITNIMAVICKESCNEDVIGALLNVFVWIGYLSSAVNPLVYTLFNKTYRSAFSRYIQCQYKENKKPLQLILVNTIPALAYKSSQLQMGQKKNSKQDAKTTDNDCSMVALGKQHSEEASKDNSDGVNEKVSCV

[38] = target: Dual specificity protein kinase CLK3 (Homo sapiens) (UniProt P49761); experiment: Inhibition of CLK3 at 3 uM
Sequence of Dual specificity protein kinase CLK3 (Homo sapiens) (P49761 whole entry, looked up, canonical isoform): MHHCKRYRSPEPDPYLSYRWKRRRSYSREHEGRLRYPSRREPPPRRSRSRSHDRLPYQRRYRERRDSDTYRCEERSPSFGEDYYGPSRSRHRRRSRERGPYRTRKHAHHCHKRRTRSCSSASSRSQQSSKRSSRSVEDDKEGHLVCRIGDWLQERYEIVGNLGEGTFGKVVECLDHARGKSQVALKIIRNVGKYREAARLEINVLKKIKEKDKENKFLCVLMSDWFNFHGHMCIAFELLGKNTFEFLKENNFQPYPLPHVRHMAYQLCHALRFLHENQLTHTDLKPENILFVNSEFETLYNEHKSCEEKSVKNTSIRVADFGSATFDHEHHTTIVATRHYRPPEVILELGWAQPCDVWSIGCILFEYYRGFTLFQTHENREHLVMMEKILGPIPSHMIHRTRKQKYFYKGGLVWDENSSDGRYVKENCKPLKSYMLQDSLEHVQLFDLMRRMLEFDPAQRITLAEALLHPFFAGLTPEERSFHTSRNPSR

[39] = target: Casein kinase I isoform gamma-2 (Homo sapiens) (UniProt P78368); experiment: Inhibition of CSNK1G2 at 3 uM
[40] = target: Dual specificity tyrosine-phosphorylation-regulated kinase 1B (Homo sapiens) (UniProt Q9Y463); experiment: Inhibition of DYRK1B at 3 uM
[41] = target: Calcium/calmodulin-dependent protein kinase type 1G (Homo sapiens) (UniProt Q96NX5); experiment: Inhibition of CAMK1G at 3 uM
[42] = target: Calcium/calmodulin-dependent protein kinase type II subunit alpha (Homo sapiens) (UniProt Q9UQM7); experiment: Inhibition of CAMK2A at 3 uM
Rattus norvegicus = species: Rattus norvegicus; conditions: 3 uM
[43] = target: Mitogen-activated protein kinase kinase kinase 12 (DLK) (Homo sapiens) (UniProt Q12852); experiment: Inhibition of DLK at 3 uM

Structure (SMILES): CN(C)CCOc1cc(-c2cn[nH]c2)ccc1NC(=O)C1COc2ccccc2O1 (centres undefined) [SR-3677]
- inhibition [1]: < 10%
- inhibition [2]: < 10%
- inhibition [3]: < 10%
- inhibition [4]: < 10%
- inhibition [5]: < 10%
- inhibition [6]: < 10%
- inhibition [7]: < 10%
- inhibition [8]: < 10%
- inhibition [9]: < 10%
- inhibition [10]: < 10%
- inhibition [11]: < 10%
- inhibition [12]: < 10%
- inhibition [13]: < 10%
- inhibition [14]: < 10%
- inhibition [15]: < 10%
- inhibition [16]: < 10%
- inhibition [17]: < 10%
- inhibition [18]: < 10%
- inhibition [19]: < 10%
- inhibition [20]: < 10%
- inhibition [21]: < 10%
- inhibition [22]: < 10%
- inhibition [23]: < 10%
- inhibition [24]: < 10%
- inhibition [25]: < 10%
- inhibition [26]: -4%
- inhibition [27]: -4%
- inhibition [28]: 53%
- inhibition [29]: -1%
- inhibition [30]: 6%
- inhibition [31]: < 10%
- inhibition [32]: < 10%
- inhibition [33]: < 10%
- inhibition [34]: < 10%
- inhibition [35]: < 10%
- inhibition [36]: < 10%
- inhibition [37]: 2%
- inhibition [38]: < 10%
- inhibition [39]: < 10%
- inhibition [40]: < 10%
- inhibition [41]: < 10%
- inhibition [42]: < 10%
- inhibition (Rattus norvegicus): -1%
- inhibition [43]: < 10%
